Test results from EPA's CvTdb concentration-time database.

Legend:
Hamster = assay: concentration in plasma after dosing; conditions: dosed: 2,4-Dichlorophenoxyacetic acid, 2.0 mg/kg, oral, Male, Syrian Golden
Summary of the method: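 Sampling and analytical methods are those of each source and frequently went unreported. The concentration-versus-time and amount-versus-time points were compiled from published in vivo toxicokinetic studies and two structured collections. Most were digitised from plot screenshots with WebPlotDigitizer, with others copied from tables, in the reported units.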

Rat [1] = assay: concentration in plasma after dosing; conditions: dosed: 2-Hydroxy-4-methoxybenzophenone, 100 mg/kg, oral, Male, F344
Mouse [2] = assay: concentration in plasma after dosing; conditions: 10 min; dosed: 2-Hydroxy-4-methoxybenzophenone; 500 mg/kg; oral; Female; B6C3F1
Mouse [3] = assay: concentration in plasma after dosing; conditions: dosed: 2-Hydroxy-4-methoxybenzophenone, 100 mg/kg, oral, Male, B6C3F1
Mouse [4] = assay: concentration in plasma after dosing; conditions: 2 h; dosed: 2-Hydroxy-4-methoxybenzophenone; 500 mg/kg; oral; Male; B6C3F1
Rat [5] = assay: concentration in plasma after dosing; conditions: dosed: Methyleugenol, 37 mg/kg, iv, Female, F344
Rat [6] = assay: concentration in plasma after dosing; conditions: dosed: Methyleugenol, 37 mg/kg, iv, Male, F344
Rat [7] = assay: concentration in liver after dosing; conditions: 48 h; dosed: Perfluorohexane-1-sulphonic acid – potassium salt; 16 mg/kg; oral; Female; Harlan Sprague Dawley
Rat [8] = assay: concentration in kidney after dosing; conditions: 3 h; dosed: Perfluorohexane-1-sulphonic acid – potassium salt; 16 mg/kg; oral; Female; Harlan Sprague Dawley
Rat [9] = assay: concentration in brain after dosing; conditions: 12 h; dosed: Perfluorohexane-1-sulphonic acid – potassium salt; 16 mg/kg; oral; Female; F344
Rat [10] = assay: concentration in liver after dosing; conditions: 6 h; dosed: Perfluorohexane-1-sulphonic acid – potassium salt; 16 mg/kg; oral; Female; F344
Rat [11] = assay: concentration in plasma after dosing; conditions: 1 h; dosed: Perfluorohexane-1-sulphonic acid – potassium salt; 16 mg/kg; oral; Male; F344
Rat [12] = assay: concentration in kidney after dosing; conditions: 192 h; dosed: Perfluorohexane-1-sulphonic acid – potassium salt; 16 mg/kg; oral; Female; Harlan Sprague Dawley
Rat [13] = assay: concentration in brain after dosing; conditions: 192 h; dosed: Perfluorohexane-1-sulphonic acid – potassium salt; 16 mg/kg; oral; Female; F344
Rat [14] = assay: concentration in brain after dosing; conditions: 24 h; dosed: Perfluorohexane-1-sulphonic acid – potassium salt; 16 mg/kg; oral; Female; Harlan Sprague Dawley
Rat [15] = assay: concentration in brain after dosing; conditions: 6 h; dosed: Perfluorohexane-1-sulphonic acid – potassium salt; 16 mg/kg; oral; Female; F344
Rat [16] = assay: concentration in liver after dosing; conditions: 3 h; dosed: Perfluorohexane-1-sulphonic acid – potassium salt; 16 mg/kg; oral; Female; Harlan Sprague Dawley
Rat [17] = assay: concentration in plasma after dosing; conditions: 0.5 h; dosed: Primidone; 130 mg/kg; oral; Female; F344
Rat [18] = assay: concentration in plasma after dosing; conditions: 12 h; dosed: Primidone; 30 mg/kg; oral; Female; F344
Rat [19] = assay: concentration in plasma after dosing; conditions: 9 h; dosed: Primidone; 80 mg/kg; oral; Male; F344
Rat [20] = assay: concentration in plasma after dosing; conditions: dosed: Pyridine, 5 mg/kg, oral, Male, F344
Rat [21] = assay: concentration in brain after dosing; conditions: 1.5 h; dosed: alpha-Thujone; 50 mg/kg; oral; Female; Harlan Sprague Dawley
Rat [22] = assay: concentration in brain after dosing; conditions: 5 min; dosed: alpha-Thujone; 25 mg/kg; oral; Male; Harlan Sprague Dawley
Rat [23] = assay: concentration in brain after dosing; conditions: 0.5 h; dosed: alpha-Thujone; 50 mg/kg; oral; Male; Harlan Sprague Dawley
Rat [24] = assay: concentration in brain after dosing; conditions: 5 min; dosed: alpha-Thujone; 50 mg/kg; oral; Female; Harlan Sprague Dawley
Rat [25] = assay: concentration in brain after dosing; conditions: 0.5 h; dosed: alpha-Thujone; 50 mg/kg; oral; Female; Harlan Sprague Dawley
Rat [26] = assay: concentration in brain after dosing; conditions: 6 h; dosed: alpha-Thujone; 25 mg/kg; oral; Male; Harlan Sprague Dawley
Rat [27] = assay: concentration in brain after dosing; conditions: 1.5 h; dosed: alpha-Thujone; 25 mg/kg; oral; Male; Harlan Sprague Dawley
Rat [28] = assay: concentration in plasma after dosing; conditions: 5 min; dosed: alpha-Thujone; 50 mg/kg; oral; Female; Harlan Sprague Dawley
Rat [29] = assay: concentration in brain after dosing; conditions: 5 min; dosed: alpha-Thujone; 50 mg/kg; oral; Female; Harlan Sprague Dawley; remark: listed apart in the source
Rat [30] = assay: concentration in brain after dosing; conditions: 2 min; dosed: alpha-Thujone; 50 mg/kg; oral; Female; Harlan Sprague Dawley
Rat [31] = assay: concentration in brain after dosing; conditions: 5 min; dosed: alpha-Thujone; 25 mg/kg; oral; Male; Harlan Sprague Dawley; remark: listed apart in the source
Rat [32] = assay: concentration in plasma after dosing; conditions: 10 min; dosed: alpha-Thujone; 50 mg/kg; oral; Female; Harlan Sprague Dawley
Rat [33] = assay: concentration in plasma after dosing; conditions: 3 h; dosed: alpha-Thujone; 25 mg/kg; oral; Female; Harlan Sprague Dawley
Rat [34] = assay: concentration in plasma after dosing; conditions: 3 h; dosed: alpha-Thujone; 25 mg/kg; oral; Female; Harlan Sprague Dawley; remark: listed apart in the source
Rat [35] = assay: concentration in brain after dosing; conditions: 3 h; dosed: alpha-Thujone; 25 mg/kg; oral; Female; Harlan Sprague Dawley
Rat [36] = assay: concentration in brain after dosing; conditions: 0.5 h; dosed: alpha-Thujone; 25 mg/kg; oral; Male; Harlan Sprague Dawley

O=C(O)COc1ccc(Cl)cc1Cl [2,4-Dichlorophenoxyacetic acid]
Hamster
Conditions | concentration in plasma [µg/mL]
0.25 h | 6.17
1 h | 0.492
2 h | 1.87
2.5 min | 0.146
5 min | 4.92
10 min | 1.97

O=C(c1ccccc1)c1ccc(O)cc1O [2,4-Dihydroxybenzophenone]
concentration in plasma [µg/mL]
Conditions | 0.25 h | 2 h | 2.5 min | 3 h | 4 h | 10 min
Mouse [3] | 0.433 | 0.177 | 0.185 | 0.119 | – | 0.301
Rat [1] | 0.0612 | – | – | – | 0.0484 | –

Conditions | concentration in plasma [µg/mL]
Mouse [2] | 4.23
Mouse [4] | 0.318

C=CCc1ccc(OC)c(OC)c1 [Methyleugenol]
concentration in plasma [µg/mL]
Conditions | 0.25 h | 1.5 h | 3 h | 5 min
Rat [5] | 9.2 | 0.738 | – | –
Rat [6] | – | – | 0.226 | 28.8

O=S(=O)([O-])C(F)(F)C(F)(F)C(F)(F)C(F)(F)C(F)(F)C(F)(F)F.[K+] [Perfluorohexane-1-sulphonic acid – potassium salt]
Conditions | concentration in brain [ng/g] | concentration in kidney [ng/g] | concentration in liver [ng/g] | concentration in plasma [µg/mL]
Rat [7] | – | – | 13300 | –
Rat [8] | – | 31500 | – | –
Rat [9] | 1770 | – | – | –
Rat [10] | – | – | 87400 | –
Rat [11] | – | – | – | 55.6
Rat [12] | – | 1650 | – | –
Rat [13] | 834 | – | – | –
Rat [14] | 743 | – | – | –
Rat [15] | 1620 | – | – | –
Rat [16] | – | – | 54100 | –

CCC1(c2ccccc2)C(=O)NCNC1=O [Primidone]
Conditions | concentration in plasma [µg/mL]
Rat [17] | 18.8
Rat [18] | 5.5
Rat [19] | 3

c1ccncc1 [Pyridine]
Rat [20]
Conditions | concentration in plasma [µg/mL]
4 h | 2.55
5 min | 2.49

CC(C)[C@]12CC(=O)[C@H](C)[C@H]1C2 [alpha-Thujone]
Conditions | concentration in brain [ng/g] | concentration in plasma [ng/mL]
Rat [21] | 1020 | –
Rat [22] | 754 | –
Rat [23] | 5490 | –
Rat [24] | 996 | –
Rat [25] | 8580 | –
Rat [26] | 435 | –
Rat [27] | 525 | –
Rat [28] | – | 201
Rat [29] | 994 | –
Rat [30] | 87.7 | –
Rat [31] | 62.6 | –
Rat [32] | – | 1160
Rat [33] | – | 180
Rat [34] | – | 176
Rat [35] | 919 | –
Rat [36] | 883 | –
